Measurements: ChEMBL document CHEMBL1122066, “Arylhydroxamic acid N,O-acyltransferase substrates. Acetyl transfer and electrophile generating activity of N-hydroxy-N-(4-alkyl-, 4-alkenyl-, and 4-cyclohexylphenyl)acetamides” (J Med Chem, 1982)

Key:
Rattus norvegicus [1] = species on record: Rattus norvegicus; assay: Tested for its arylhydroxamic acid N,O-Acyltransferase (AHAT) catalyzed transacetylation of aminoazobenzene with partially purified hepatic enzyme in rat; assay type: functional
Method in brief: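 Rat liver AHAT came from 105000g cytosol, partially purified 2- to 3-fold by ammonium sulfate. It was assayed at 1.0 mg/mL protein in pH 7.0 pyrophosphate/1 mM DTT/KCl with hydroxamic acid (1.0 mM) and AAB (0.15 mM) for 5 min at 37 °C in air. The reaction was stopped with TCA/EtOH and read at 497 nm, with a heat-denatured enzyme control. Rates are mean ± SE, N = 3–4, run in triplicate.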

[2] = system: arylhydroxamic acid N,O-acyltransferase (Mesocricetus auratus); assay: Tested for its arylhydroxamic acid N,O-Acyltransferase (AHAT) catalyzed transacetylation of aminoazobenzene with partially purified hepatic enzyme in hamster; design: Rate: unit not given here
Rattus norvegicus [3] = species on record: Rattus norvegicus; assay: Aminoazobenzene transacetylation inhibition by partially purified hepatic enzyme using N-ethyl maleimide as inhibitor (1.0 mM) in rat; assay type: functional
Method in brief: (§1)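 Rat or hamster liver cytosol (105000g supernatant), partially purified by ammonium sulfate fractionation, was incubated 5 min with the sulfhydryl reagent (1.0 mM). AAB transacetylation was then run in pH 7.0 pyrophosphate/1 mM DTT at 37 °C with hydroxamic acid donor (1.0 mM final) and AAB (0.15 mM final). It was stopped with TCA/EtOH and read at 497 nm. Values are % inhibition, means of 2–3 triplicate experiments.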

Cricetinae gen. sp. [4] = assay: Aminoazobenzene transacetylation inhibition by partially purified hepatic enzyme using 4-chloro mercuri benzenesulfonate as inhibitor (1.0 mM) in hamster; assay type: functional; conditions: Cricetulus griseus; method in brief: as §1
Rattus norvegicus [5] = species on record: Rattus norvegicus; assay: Aminoazobenzene transacetylation inhibition by partially purified hepatic enzyme using iodo acetamide as inhibitor (1.0 mM) in rat; assay type: functional; method in brief: as §1
Cricetulus griseus = species on record: Cricetulus griseus; assay: Tested for its arylhydroxamic acid N,O-Acyltransferase (AHAT) catalyzed transacetylation of aminoazobenzene with hamster hepatic enzyme after dialysis; assay type: functional
Method in brief: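 Hamster enzyme (partially purified by ammonium sulfate) was preincubated 20 min at 37 °C in air with the hydroxamic acid; controls had ethanol only. It was then dialyzed 6 h at 4 °C against N2-sparged pH 7.0 pyrophosphate/1 mM DTT/2% EtOH with three buffer changes. Portions taken before and after dialysis were assayed with AAB plus the same hydroxamic acid for 5 or 8 min, read at 497 nm. Rates are nmol/mg/min, mean of two triplicate experiments.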

[6] = system: arylhydroxamic acid N,O-acyltransferase (Mesocricetus auratus); assay: Tested for its arylhydroxamic acid N,O-Acyltransferase (AHAT) catalyzed transacetylation of aminoazobenzene with hamster hepatic enzyme before dialysis
Rattus norvegicus [7] = species on record: Rattus norvegicus; assay: Aminoazobenzene transacetylation inhibition by partially purified hepatic enzyme using 4-chloro mercuri benzenesulfonate as inhibitor (1.0 mM) in rat; assay type: functional; method in brief: as §1
Cricetinae gen. sp. [8] = assay: Aminoazobenzene transacetylation inhibition by partially purified hepatic enzyme using iodo acetamide as inhibitor (1.0 mM) in hamster; assay type: functional; conditions: Cricetulus griseus; method in brief: as §1
Cricetinae gen. sp. [9] = assay: Aminoazobenzene transacetylation inhibition by partially purified hepatic enzyme using N-ethyl maleimide as inhibitor (1.0 mM) in hamster; assay type: functional; conditions: Cricetulus griseus; method in brief: as §1
[10] = system: arylhydroxamic acid N,O-acyltransferase (Mesocricetus auratus); assay: Tested for its arylhydroxamic acid N,O-Acyltransferase (AHAT) catalyzed transacetylation of aminoazobenzene with hamster hepatic enzyme after dialysis
Cricetinae gen. sp. [11] = assay: Aminoazobenzene transacetylation inhibition by partially purified hepatic enzyme using iodo acetamide as inhibitor (1.0 mM) in hamster; conditions: at 1 mM

Row | Compound | Rate (Rattus norvegicus [1]) | Rate [2] | other results
1 | CCCCCc1ccc(N(O)C(C)=O)cc1 | 5.2 nmol/min/mg | 13.8 | 
2 | CC(=O)N(O)c1ccccc1 | 0.2 nmol/min/mg | 0.6 | 
3 | CCCCc1ccc(N(O)C(C)=O)cc1 | 4.7 nmol/min/mg | 8.8 | 
4 | CC(=O)N(O)c1ccc(-c2ccccc2)cc1 | 5.8 nmol/min/mg | 22.4 | inhibition (Rattus norvegicus [3]): 92%; inhibition (Cricetinae gen. sp. [4]): 100%; inhibition (Rattus norvegicus [5]): 95%; Rate (mg of protein) (Cricetulus griseus): 6.9; Rate (mg of protein) [6]: 6.3; inhibition (Rattus norvegicus [7]): 100%; inhibition (Cricetinae gen. sp. [8]): 100%; inhibition (Cricetinae gen. sp. [9]): 100%
5 | CC(=O)N(O)c1ccc(C2CCCCC2)cc1 | 4.7 nmol/min/mg |  | inhibition (Rattus norvegicus [3]; at 1 mM): 100%; Rate (mg of protein) [2]: 9.4; inhibition (Cricetinae gen. sp. [4]; at 1 mM): 100%; inhibition (Rattus norvegicus [5]; at 1 mM): 99%; Rate (mg of protein) [6]: 3.2; inhibition (Rattus norvegicus [7]; at 1 mM): 100%; Rate (mg of protein) [10]: 1.7; inhibition (Cricetinae gen. sp. [11]): 100%; inhibition (Cricetinae gen. sp. [9]; at 1 mM): 96%

More lines, main results first:

Row | Rate (Rattus norvegicus [1]) | Rate [2] | Compound | other results
6 | 5.9 nmol/min/mg | 13 | C/C=C/c1ccc(N(O)C(C)=O)cc1 | 
7 | 3.1 nmol/min/mg | 5.3 | CCCc1ccc(N(O)C(C)=O)cc1 | 
8 | 3.3 nmol/min/mg | 6.6 | C=Cc1ccc(N(O)C(C)=O)cc1 | 
9 | 5.7 nmol/min/mg | 13.1 | CC(=O)N(O)c1ccc(C=C(C)C)cc1 | 
10 | 2.1 nmol/min/mg | 3.5 | CCc1ccc(N(O)C(C)=O)cc1 | 
11 | 1.1 nmol/min/mg | 2.1 | CC(=O)N(O)c1ccc(C)cc1 | 
